Laboratory results as given in ChEMBL document CHEMBL4316644, “Eudesmane Glycosides from Ambrosia artemisiifolia (Common Ragweed) as Potential Neuroprotective Agents” (J Nat Prod, 2019).
The source made the active and inactive calls. The rule behind the calls is not given here.

Columns and labels:
HT-22 [1] = assay: Neuroprotective against amyloid beta (42 residues)-induced cell death in mouse HT22 cells transfected with pEGFP-C1/Abeta42 assessed as increase in cell viability at 40 uM measured after 24 hrs by MTT assay; assay type: functional, cell-based
In short: (§1)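 HT22 cells seeded at 4000 cells/well for 2–3 h at 37 °C, 5% CO2, then transfected with 0.2 μg pEGFP-C1/Aβ42 plasmid by Lipofectamine 2000. After 10 h, compounds were added in medium, mostly at 40 μM, some at 5 μM or at 10, 20 and 40 μM. Incubation continued 24 h, then MTT (2 mg/mL) viability read-out. Mean ± SD, n = 3, versus untreated Aβ42-transfected cells.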

HT-22 [2] = assay: Cytotoxicity against mouse HT22 cells assessed as reduction in cell viability at 40 uM measured after 24 hrs by MTT assay; assay type: cell-based; settings: ht-22, 24 h
In short: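 Untransfected HT22 mouse hippocampal cells grown in DMEM with 10% FBS and penicillin/streptomycin, seeded at 4000 cells/well, then incubated 24 h. Compounds in DMSO, diluted in serum-free medium (final DMSO 0.1 to 0.2% v/v), applied for 24 h. MTT (2 mg/mL) added for 4 h in the dark, formazan dissolved in DMSO, absorbance read at 550 nm.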

HT-22 [3] = assay: Neuroprotective against amyloid beta (42 residues)-induced cell death in mouse HT22 cells transfected with pEGFP-C1/Abeta42 assessed as increase in fluorescence intensity at 40 uM measured after 24 hrs by fluorescence microscopic analysis; assay type: functional, cell-based
In short: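 HT22 cells grown on glass coverslips, transfected with Aβ42 plasmid for 10 h. Medium then replaced with fresh medium containing 2% FBS, with or without compounds at 40 μM, for 24 h. Cells washed once with PBS. Fluorescence and bright-field images were captured by fluorescence microscopy to view GFP condensation.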

HT-22 [4] = assay: Neuroprotective against amyloid beta (42 residues)-induced cell death in mouse HT22 cells transfected with pEGFP-C1/Abeta42 assessed as increase in cell viability measured after 24 hrs by MTT assay; assay type: functional, cell-based; in short: as §1
HT-22 [5] = assay: Neuroprotective against amyloid beta (42 residues)-induced cell death in mouse HT22 cells transfected with pEGFP-C1/Abeta42 assessed as decrease in fluorescence intensity at 40 uM measured after 24 hrs by flow cytometry
HT-22 [6] = assay: Neuroprotective against amyloid beta (42 residues)-induced cell death in mouse HT22 cells transfected with pEGFP-C1/Abeta42 assessed as increase in cell viability up to 80 uM measured after 24 hrs by MTT assay; assay type: functional, cell-based

SMILES: CC1=CC[C@H](O)[C@@]2(C)[C@@H](OC(=O)C[C@](C)(O)CC(=O)O)C[C@@H](C(C)C)[C@@H](O[C@@H]3O[C@H](CO)[C@@H](O)[C@H](O)[C@H]3O)[C@H]12
- Activity (HT-22 [1]): Active

SMILES: CC(=O)O[C@@H]1C[C@H]2[C@H](C)[C@H]3OC(=O)[C@@H](C)[C@H]3CC[C@]2(C)[C@H]1OC(C)=O
- Activity (HT-22 [1]): Active

SMILES: C=C1C(=O)O[C@@H]2C[C@@H](C)[C@@H]3C[C@@H](OC(C)=O)[C@H](OC(C)=O)[C@@]3(C)C[C@H]12
- Activity (HT-22 [2]): Toxic

SMILES: C=C1CC[C@@H](O[C@@H]2O[C@H](CO)[C@@H](O)[C@H](O)[C@H]2O)[C@]2(C)CC[C@@H](C(C)C)[C@H](O)[C@@H]12
- Activity (HT-22 [1]): Active

SMILES: CC1=CC[C@H](OC(=O)C[C@](C)(O)CC(=O)O)[C@@]2(C)[C@@H](O)C[C@@H](C(C)C)[C@@H](O[C@@H]3O[C@H](CO)[C@@H](O)[C@H](O)[C@H]3O)[C@H]12
- Activity (HT-22 [1]): Active

SMILES: CC1=CC[C@H](O)[C@@]2(C)[C@@H](O)C[C@@H](C(C)C)[C@@H](O[C@@H]3O[C@H](CO)[C@@H](O)[C@H](O)[C@H]3O)[C@H]12
- Activity (HT-22 [3]): Active
- Activity (HT-22 [4]): Dose-dependent effect
- Activity (HT-22 [5]): Active
- Activity (HT-22 [1]): Active

SMILES: CC(=O)OC[C@H]1O[C@@H](O[C@@H]2[C@H](C(C)C)C[C@H](OC(=O)C[C@](C)(O)CC(=O)O)[C@]3(C)[C@@H](O)CC=C(C)[C@@H]23)[C@H](O)[C@@H](O)[C@@H]1O
- Activity (HT-22 [1]): Active

SMILES: O=C(/C=C/c1ccc(O)cc1)NCCCCN(CCCNC(=O)/C=C/c1ccc(O)cc1)C(=O)/C=C/c1ccc(O)cc1
- Activity (HT-22 [1]): Active

SMILES: C=C(C(=O)O)[C@H]1C[C@]2(C)C(=O)CC[C@]23O[C@H]1C[C@@H]3C
- Activity (HT-22 [1]): Active

SMILES: C=C1C(=O)O[C@@H]2[C@H]3C(C)=CC[C@H]3[C@](C)(O)C[C@H](O)[C@@H]12 [CUMAMBRIN B]
- Activity (HT-22 [2]): Toxic

SMILES: CC1=CC[C@H](O[C@@H]2OC[C@@H](O)[C@H](O)[C@H]2O)[C@@]2(C)[C@@H](O)C[C@@H](C(C)C)[C@@H](O[C@@H]3O[C@H](CO)[C@@H](O)[C@H](O)[C@H]3O)[C@H]12
- Activity (HT-22 [3]): Active
- Activity (HT-22 [4]): Dose-dependent effect
- Activity (HT-22 [5]): Active
- Activity (HT-22 [1]): Active

SMILES: C=C1CC[C@@H]2[C@](C)(CO)[C@H](O)CC[C@@]2(C)[C@@H]1C/C=C1/C(=O)OC[C@H]1O
- Activity (HT-22 [6]): Active
